Compounds with a hit are over-represented: about 1.9% of the library has one in this group of screens.
p-CIP stab down: lowers stability of the mouse p/CIP coactivator protein; Q05BA5; F442A p/CIP-EGFP cells, EGFP fluorescence, 16 h; decrease of EGFP signal, % at 10 µM; actives 0.01% (n = 290,000); AID 1984;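 active = EGFP signal decrease of at least 30% at 10 µM or well 3 SD below plate mean, unless failing retest; inactive = the rest, including hits failing retest or dose response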
HCV core dimer: HCV core protein dimerization inhibition. TR-FRET GST/Flag-core106 dimerization, 1536-well. inhibition, % at 5 µM. AID 1899. actives 0.33% (n = 300,000);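 active = inhibition above the mean of all tested compounds plus 3 SD, set per screening campaign, cut at about 45% in these data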
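Material: Tagged HCV core106 pair (GST and Flag) | Amount: GST-core106 13.5 nM, Flag-core106 17 nM | Medium: KF-containing HEPES buffer, pH 7.45, DTT, CHAPS, BSA | Reagent: Eu donor and XL665 acceptor anti-tag antibodies | Schedule: 4 h at 22.5 °C | Technique: Time-resolved FRET, ex 340 nm, em 617 and 671 nm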
GPR7 antag: antagonists of human GPR7 (neuropeptides B/W receptor 1); P48145; GPR7-expressing cells, fluorescence antagonist assay; inhibition, % at 4.4 µM; actives 1.1% (n = 290,000); AID 1861; in the data active = inhibition above about 16%, passing the limit was not always enough;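 note: cells stimulated with the agonist NPW; 0% = agonist with vehicle and 100% = vehicle without agonist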
DNA FID counter: fluorescent intercalator displacement, NS3 helicase counter-screen | DNA fluorescent intercalator displacement, fluorescence | inhibition, % at 7.9 µM | actives 0.17% (n = 290,000) | AID 1845; in the data active = inhibition above about 37%;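 note: 0% = vehicle and 100% = reference compound; higher means more ethidium bromide displaced from hairpin DNA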
NS3 helicase inh: HCV NS3 helicase inhibition; NS3 helicase DNA unwinding, Cy5 molecular beacon fluorescence; inhibition, % at 10.9 µM; actives 0.56% (n = 290,000);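 active = inhibition above the mean of all tested compounds plus 3 SD, set per campaign, cut at about 35% in these data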;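 note: 0% = DMSO wells and 100% = thioflavine S control wells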
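System: HCV NS3 helicase fragment; control set: DMSO and thioflavine S; technique: Cy5 fluorescence at 0 and 60 min, beacon hairpin quenching; reagent: beacon DNA duplex substrate plus ATP; replicates: singlicate; schedule: 1 h reaction at 25 °C, ATP-initiated; medium: MOPS buffer pH 6.5 with MgCl2, DTT, Tween20, BSA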
* marks the source's active call; other numbers are inactive results; . = not tested or not shown.

SMILES	p-CIP stab down	HCV core dimer	GPR7 antag	DNA FID counter	NS3 helicase inh
Cc1ccc(C(=O)N/C(=C\c2ccc(-c3ccc(Cl)cc3)o2)C(=O)NCCCN(C)C)cc1	-4.2	-16.8	27.3*	52.8*	-16.4
O=C(COC(=O)/C=C/c1cccs1)NC1CC1	-1.5	-3.3	-9.9	-0.3	-5.3
O=C(Nc1cccnc1Cl)c1cc(-c2cccc(O)c2)on1	-2.1	9.5	-0.9	-8.8	0.9
Cc1ccc(-n2c(-c3ccc(Br)cc3)c[n+]3c2CCc2ccc4cccnc4c2-3)cc1	-15.0	7.0	65.0*	13.8	-88.7
COc1ccc(C(=O)COC(=O)c2cccnc2Cl)c(OC)c1	6.9	68.3*	-3.1	-13.4	6.8
O=C(Nc1cccc(S(=O)(=O)NC2=NCCCCC2)c1)c1cc(-c2ccco2)nc2ccccc12	-5.9	69.2*	-8.5	-33.3	10.2
CN(Cc1cccc(C(F)(F)F)c1)C(=O)C1CCC(=O)N(CC2CCCCC2)C1 (configuration not stated)	-11.2	3.3	4.2	-50.5	0.2
O=C(NC1CCN(C(=O)NCc2ccccc2)CC1)c1ccccc1	-11.2	-1.2	-9.9	-5.3	5.9
CN(C)c1ccc(C(C(=O)NC2CCCCC2)N(Cc2ccco2)C(=O)c2snc(C(N)=O)c2N)cc1 (configuration not stated)	-1.8	4.6	-13.2	-37.8	-12.6
CN(C)C(=O)C1CCC(=O)N1Cc1cccs1 (configuration not stated)	15.1	4.5	16.2*	1.4	-11.2
O=C(/C=C/c1ccccc1Cl)Nc1cccc(O)c1	-2.1	-0.6	22.3*	6.8	-2.1
CC(C)CN(C(=O)COC(=O)c1cc2c(s1)CCC2)C1CCS(=O)(=O)C1 (configuration not stated)	-16.3	87.6*	1.8	-25.1	27.5
CC1CCC(NS(=O)(=O)c2ccc(Cl)nc2)CC1 (configuration not stated)	.	-4.8	.	.	.
CC(C)Oc1ccccc1-c1cc(C(=O)N/N=C/c2cccnc2)c2ccccc2n1	3.8	4.1	-24.3	-33.7	-3.6
O=C(NCc1ccco1)C1Cc2ccccc2CN1S(=O)(=O)c1ccccc1F (configuration not stated)	.	55.1*	-2.3	-18.7	21.5
COc1ccc(OC)c(C(c2nnnn2C2CCCC2)N2CCN(c3ccccc3F)CC2)c1 (configuration not stated)	-8.9	6.7	27.8*	-24.1	-10.4
Cc1ccc(C23CC4CC(CC(CN)(C4)C2)C3)cc1	-19.9	.	7.4	14.0	-21.3
CC(C)(C)NC(=O)COc1ccccc1C#N	-4.1	-2.1	-9.7	-3.0	7.1
CN(C)CCCNC(=O)/C(=C\c1ccc(-c2ccc(Br)cc2)o1)NC(=O)c1ccccc1	-0.9	-25.5	11.9	20.8	-74.8
CC(=O)Nc1ccccc1OCC(=O)c1cc(C)n(Cc2cccs2)c1C	-25.7	4.8	25.1*	-27.6	-1.2
O=C(Oc1ccc(-c2cn3c(n2)SCC3)cc1)c1ccccc1	1.5	7.7	17.9*	-16.6	-4.5
CN(C(=O)CSc1nnnn1-c1ccccc1)C1CCS(=O)(=O)C1 (configuration not stated)	-10.8	-6.5	19.0*	-2.0	-13.2
COc1ccc(COc2cccnc2N)cc1	7.3	0.2	19.8*	-1.0	27.5
COc1ccc(/C=C2\Cc3ccccc3C2=O)cc1OC	2.1	.	5.7	-21.8	13.0
O=C(O)c1cnc2[nH]c3ccccc3n2c1=O	-10.0	1.4	-5.7	0.1	-2.5
SMILES	p-CIP stab down	HCV core dimer	GPR7 antag	DNA FID counter	NS3 helicase inh
Cc1ccc(NC(=O)CN(C)CC(=O)Nc2ccccc2Oc2ccccc2)cc1	-0.8	5.9	2.6	-16.1	4.7
O=C(Nc1cccc(S(=O)(=O)NC2=NCCCCC2)c1)c1cc(-c2ccncc2)nc2ccccc12	5.7	14.6	-5.7	-28.3	3.8
Cc1ccccc1CC1(CO)CCCN(C(=O)c2ccc(F)cc2)C1 (configuration not stated)	-9.7	-3.3	-0.1	-21.4	6.7
Cc1ccc(NC(=S)N2CCN(c3ccccn3)CC2)cc1C	-12.3	7.0	-11.6	-12.7	17.4
CCCCn1c(NC(=O)CC)c(C#N)c2nc3ccccc3nc21	-9.0	0.4	-1.2	-1.2	10.2
C(=N\n1c2ccccc2c2ccccc21)/c1ccccc1	2.6	-3.5	-5.5	2.9	-5.6
O=C(Cc1ccc(S(=O)(=O)N2CCOCC2)s1)Nc1nc2c(s1)CCCC2	-7.6	84.0*	-5.8	-11.6	23.2
COc1ccc(CN2C(=O)Cc3c2nc(N)c2c(N)nc(N4CCCCC4)c(C#N)c32)cc1	-22.2	56.5*	1.9	-11.0	29.3
COc1ccccc1C(c1nnnn1CCc1ccccc1)N1CCN(c2ccccc2)CC1 (configuration not stated)	-1.4	-0.6	22.7*	-1.6	9.1
COc1ccc(NS(=O)(=O)c2cccc(NC(=O)c3ccc(Cl)nc3)c2)cc1	-16.4	5.3	49.1*	-5.1	7.5
O=C(/C=C/c1ccc(Br)cc1)c1ccc(NC2=NCCCS2)cc1	-13.1	0.3	51.6*	36.9*	-94.2
CC(CCc1ccccc1)NC(=O)C1CCC1 (configuration not stated)	.	1.9	.	.	.
CC(C)NC(=O)c1ccc2c(=O)n(CC3CCCO3)c(=S)[nH]c2c1 (configuration not stated)	9.7	-0.3	17.4*	-8.9	4.6
C=CCn1c(SCC(=O)NC2CCCC2)nc2scc(-c3ccco3)c2c1=O	-9.2	54.6*	-9.4	-17.2	25.5
Cn1nnnc1SCC(=O)N1CCN(c2ccc(Cl)cc2)CC1	-7.6	2.6	15.8*	-14.9	11.8
CCOc1cc(Cl)c(S(=O)(=O)NCCCN2CCOCC2)cc1Cl	-22.6	4.3	-4.6	-1.2	-3.2
CC(=O)Nc1ccc2ccccc2c1	-8.8	0.6	7.4	-3.8	-5.9
CCN(CC)c1ccc(C2Nc3cccc4cccc(c34)N2)cc1	-4.9	-4.5	-12.2	-2.5	-3.1
CCOC(=O)CC(NC(=O)Cn1nnc(-c2ccccc2Cl)n1)c1ccc(OC)cc1 (configuration not stated)	-8.3	0.6	19.6*	-13.8	-2.3
Cc1ccc(C(=O)N/C(=C\c2ccc(-c3cccc([N+](=O)[O-])c3)o2)C(=O)NCCCN2CCOCC2)cc1	-0.3	-30.0	-10.1	43.5*	-18.0
CCOc1ccc(CN2CCC(n3nccc3NC(=O)CCCc3ccccc3)CC2)cc1	-8.7	2.7	9.2	38.2*	-39.5
Cc1ccnc(Nc2nc(-c3ccc(O)cc3)cs2)c1	-14.8	-5.2	14.0	-2.7	-3.7
CCCCNc1ccc2c3c(cccc13)C(=O)N(CCCC)C2=O	-628.1	.	37.0*	-12.8	-14.9

From PubChem
